Like-named read-outs stand apart in the source and are kept apart here. One block for each molecule: values may come before it.
Experiments:
[1] = type: in vivo, Sprague-Dawley rats
Outline: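 Healthy SD rats (n = 6) received a single oral dose of extract at 54 mg/kg. Tail-vein blood (0.3 mL) was taken at 0, 0.25, 0.5, 1, 2, 4, 8, 12 and 24 h; plasma was stored at −80°C. Marker compounds were measured by validated HPLC-DAD (C18, 35°C, 0.1% formic acid water/methanol gradient).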

[2] = test system: Nrf2/HO-1 and Casp-3 pathways; test: In vivo mechanistic validation using pathway inhibitors; design: species or system Sprague-Dawley (SD) rats; conditions: for Effect on P.indicus-induced reduction in serum cTn-T: ML385 30 mg/kg or Z-DEVD-FMK 1 mg/kg i.p. before P. indicus 54 mg/kg + ISO; for Intrinsic cardiotoxicity of inhibitor: control experiments
Outline: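 Rats (n = 8/group) received the test extract at 54 mg/kg p.o. on days 1-14 and ISO 85 mg/kg s.c. on days 7-14. An Nrf2 inhibitor (30 mg/kg) or a caspase-3 inhibitor (1 mg/kg) was given i.p. 30 min before each gavage; an ISO + vehicle group was included. Inhibition was checked by myocardial HO-1/cleaved caspase-3 western blot. Myocardial SOD and MDA (homogenate, ELISA) and serum cTn-T were measured.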

[3] = test system: ISO-induced myocardial ischemia; test: ECG monitoring; type: in vivo, Sprague-Dawley (SD) rats; conditions: propranolol 30 mg/kg oral 14 days
Outline: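 Male SD rats (n = 10/group) were dosed orally for 14 days, with ISO 85 mg/kg s.c. on days 7-14. Twenty-four hours after the last ISO, rats were anesthetized with 2% pentobarbital sodium (30 mg/kg i.p.) and fixed supine. Lead II ECG was recorded for 60 min for ST-segment and T-wave changes, QRS duration and VPB incidence.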

[4] = test system: ISO-induced myocardial ischemia; test: H&E histopathological score of myocardial tissue; type: in vivo, Sprague-Dawley (SD) rats; conditions: propranolol 30 mg/kg oral 14 days; ISO rats
Outline: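 ISO model: SD rats, 14-day oral pretreatment, ISO 85 mg/kg s.c. on days 7-14. Hearts were fixed in 4% paraformaldehyde for 24 h, paraffin-embedded and cut at 4 μm. Sections were H&E-stained and examined by light microscopy for myocardial damage. Final scores were consensus evaluations.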

[5] = test system: ISO-induced myocardial ischemia; test: Cardiac index; type: in vivo, Sprague-Dawley (SD) rats; conditions: propranolol 30 mg/kg oral 14 days; vs ISO
Outline: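 Male SD rats (200 ± 20 g, n = 10/group) received oral gavage daily for 14 days, with ISO 85 mg/kg s.c. on days 7-14, 30 min post-gavage. After ECG, hearts were excised, rinsed in pre-cooled saline, blotted dry and weighed. Cardiac index = heart weight/body weight, in mg/g.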

[6] = test system: ISO-induced myocardial ischemia; test: Masson's trichrome staining, myocardial fibrotic area; type: in vivo, Sprague-Dawley (SD) rats; conditions: propranolol 30 mg/kg oral 14 days; ISO rats
Outline: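 ISO model: SD rats, 14-day oral pretreatment, ISO 85 mg/kg s.c. on days 7-14. Paraffin heart sections (4 μm) were deparaffinized and stained with Weigert's iron hematoxylin, then Biebrich scarlet-acid fuchsin, phosphomolybdic-phosphotungstic acid and aniline blue; collagen stains blue. Images were taken at 200x. Fibrosis was expressed as collagen-positive area as a percentage of total myocardial area.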

[7] = test system: Bax; test: Western blot of myocardial Bax; type: in vivo, Sprague-Dawley (SD) rats; conditions: propranolol 30 mg/kg oral 14 days; ISO rats; Control = 1.00
[8] = test system: Bcl-2; test: Western blot of myocardial Bcl-2; type: in vivo, Sprague-Dawley (SD) rats; conditions: propranolol 30 mg/kg oral 14 days; ISO rats; Control = 1.00
[9] = test system: Cleaved caspase-3; test: Western blot of myocardial cleaved caspase-3; type: in vivo, Sprague-Dawley (SD) rats; conditions: propranolol 30 mg/kg oral 14 days; ISO rats; Control = 1.00
[10] = test system: Nrf2; test: Western blot of myocardial Nrf2; type: in vivo, Sprague-Dawley (SD) rats; conditions: propranolol 30 mg/kg oral 14 days; ISO rats; Control = 1.00
[11] = test system: HO-1; test: Western blot of myocardial HO-1; type: in vivo, Sprague-Dawley (SD) rats; conditions: propranolol 30 mg/kg oral 14 days; ISO rats; Control = 1.00
[12] = rat plasma, single oral P. indicus extract 54 mg/kg, n = 6
[13] = Sprague-Dawley, rat, plasma, po, 54 mg/kg

- AUC0-24h [1, 12]: 3420 ± 510 ng·h/mL
- Cmax [1, 12]: 850 ± 110 ng/mL
- Tmax [1, 12]: 0.52 ± 0.15 h
- t1/2 [1, 12]: 2.8 ± 0.3 h
Compound: COc1cc(/C=C/C(=O)O)ccc1O [Ferulic acid]

- AUC(0-t) [1, 13]: 7210 ± 950 ng·h/mL
- Cmax [1, 13]: 2450 ± 300 ng/mL
- Tmax [1, 13]: 0.25 ± 0.08 h
- half-life [1, 13]: 1.8 ± 0.2 h
Compound: CCCCC/C=C\C/C=C\CCCCCCCC(=O)O [Linoleic acid]

- AUC(0-t) [1, 13]: 5950 ± 720 ng·h/mL
- Cmax [1, 13]: 1280 ± 150 ng/mL
- half-life [1, 13]: 3.2 ± 0.4 h
- Tmax [1, 12]: 0.50 ± 0.12 h
Compound: O=c1c(O[C@@H]2O[C@H](CO)[C@@H](O)[C@H](O)[C@H]2O)c(-c2ccc(O)c(O)c2)oc2cc(O)cc(O)c12 [Quercetin-3-O-glucoside]

Second part, the molecule before the results:

Compound: Cc1ccccc1C(=O)N1CCc2cc(-c3nc(NC(=O)Cc4ccc5c(c4)OCO5)sc3C)ccc21 [ML385]
- Effect on P.indicus's antioxidant effect (SOD activity, MDA content) ([2]; ML385 30 mg/kg i.p. before P. indicus 54 mg/kg + ISO): nullified P.indicus’s antioxidant effect
- Effect on P.indicus-induced reduction in serum cTn-T [2]: attenuated the P.indicus-induced reduction in serum cTn-T
- Intrinsic cardiotoxicity of inhibitor [2]: ruled out intrinsic cardiotoxicity

Compound: COC(=O)CC[C@H](NC(=O)[C@H](CC(=O)OC)NC(=O)OCc1ccccc1)C(=O)N[C@H](C(=O)N[C@@H](CC(=O)OC)C(=O)CF)C(C)C [Z-DEVD-FMK]
- Effect on P.indicus-induced reduction in serum cTn-T [2]: attenuated the P.indicus-induced reduction in serum cTn-T
- Effect on P.indicus suppression of cleaved caspase-3 (western blot) ([2]; Z-DEVD-FMK 1 mg/kg i.p. 30 min before each P. indicus gavage (54 mg/kg) + ISO): reversed the suppression of cleaved caspase-3
- Effect on P.indicus's anti-apoptotic action ([2]; Z-DEVD-FMK 1 mg/kg i.p. before P. indicus 54 mg/kg + ISO): selectively blocked its anti-apoptotic action
- Intrinsic cardiotoxicity of inhibitor [2]: ruled out intrinsic cardiotoxicity

Compound: CC(C)NCC(O)COc1cccc2ccccc12 (stereo not drawn) [propranolol]
- ST-segment elevation ([3]; ISO 85 mg/kg s.c. days 7-14): 0.024 ± 0.033 mV
- QRS duration ([3]; ISO rats): 0.041 ± 0.002 s
- Ventricular premature beats (VPBs) ([3]; ISO rats): 1.2 ± 0.3 beats/60 min
- Pathological score (H&E) vs ISO group [4]: significantly lower
- ISO-induced increase of cardiac index (heart weight/body weight ratio) [5]: significantly attenuated
- Fibrotic area (Masson's trichrome) [6]: 11.2 ± 2.1%
- Relative expression of protein Bax [7]: 1.74 ± 0.36
- Relative expression of protein Bcl-2 [8]: 0.63 ± 0.08
- Relative expression of protein Cleaved caspase-3 [9]: 2.48 ± 0.63
- Relative expression of protein Nrf2 [10]: 2.55 ± 0.21
- Relative expression of protein HO-1 [11]: 3.80 ± 0.64
